Experimental findings from ChEMBL document CHEMBL4007405 (J Med Chem, 2017) are described below.

Positions of bridges follow the written chain, without caps; N, C: chain ends. Residues, ends and D or L forms follow the SMILES beside them.

For series [1], the target named is T1, Lethal factor (Bacillus anthracis) (UniProt P15917).
T1 sequence (whole entry): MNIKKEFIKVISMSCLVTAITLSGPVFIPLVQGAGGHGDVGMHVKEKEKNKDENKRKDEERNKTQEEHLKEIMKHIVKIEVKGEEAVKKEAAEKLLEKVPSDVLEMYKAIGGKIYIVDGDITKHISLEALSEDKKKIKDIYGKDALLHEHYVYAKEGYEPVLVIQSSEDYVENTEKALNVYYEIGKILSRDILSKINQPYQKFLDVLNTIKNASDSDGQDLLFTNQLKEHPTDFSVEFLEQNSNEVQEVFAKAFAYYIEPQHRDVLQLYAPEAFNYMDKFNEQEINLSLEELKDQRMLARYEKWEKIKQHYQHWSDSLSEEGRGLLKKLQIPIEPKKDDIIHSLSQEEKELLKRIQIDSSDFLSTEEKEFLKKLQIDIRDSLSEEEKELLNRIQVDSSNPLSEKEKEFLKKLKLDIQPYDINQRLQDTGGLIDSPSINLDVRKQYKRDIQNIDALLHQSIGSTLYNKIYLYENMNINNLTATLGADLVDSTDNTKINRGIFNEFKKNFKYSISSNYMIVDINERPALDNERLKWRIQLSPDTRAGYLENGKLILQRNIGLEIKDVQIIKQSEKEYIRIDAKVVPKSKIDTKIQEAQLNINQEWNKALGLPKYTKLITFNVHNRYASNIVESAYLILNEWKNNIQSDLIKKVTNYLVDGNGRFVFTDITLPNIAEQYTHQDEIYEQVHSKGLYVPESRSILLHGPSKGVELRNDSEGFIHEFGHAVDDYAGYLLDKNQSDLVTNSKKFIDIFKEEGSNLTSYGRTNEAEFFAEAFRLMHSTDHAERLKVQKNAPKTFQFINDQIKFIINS
Kind of series: (§1) Inhibition of Bacillus anthracis lethal factor protease preincubated for 30 mins prior to addition of substrate containing fluorescent proteins CyPet and YPet measured every 2 mins for 3 hrs by FRET assay. Put shortly: (§2)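 Preincubated with peptide from 1 nM to 10 μM for 30 min at room temperature. CyPet–YPet substrate (LF consensus sequence with (GGS)6 linkers) then added to a final 10 nM. FRET read every 2 min for 3 h with excitation at 405 nm and emission ratio It/I0 at 535 nm. Initial velocities fitted to log(inhibitor)–response with variable Hill slope. Run in triplicate.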

For series [2], the target named is T2, Lethal factor (Bacillus anthracis, UniProt P15917).
T2 sequence (P15917 whole entry): T1 sequence (whole entry)
The description is as §1. Put shortly: as §2

The target in series [3] is Disintegrin and metalloproteinase domain-containing protein 17 (Homo sapiens) (UniProt P78536). As to the kind of experiment: Inhibition of recombinant human glycosylated his-tagged TACE catalytic domain (233 to 477 residues) assessed as inhibition of proteolytic activity preincubated for 30 mins prior to addition of Mca-Pro-Leu-Ala-Gln-Ala-Val-Dpa-Arg-Ser-Ser-Ser-Arg-NH2 as substrate measured every 2 mins for 3 hrs by fluorescence analysis. Put shortly:
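TACE catalytic domain (233-477) at 2 nM in 2.5 μM ZnCl2, 25 mM Tris-HCl, pH 8.0. Preincubated with peptide from 1 nM to 10 μM for 30 min at room temperature. Fluorogenic Mca/Dpa substrate then added to a final 3 μM. Fluorescence read every 2 min for 3 h (excitation 320 nm, emission 405 nm). Initial velocities fitted to log(inhibitor)–response with variable Hill slope.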

A further series relates to HeLa. As to the kind of experiment: Cytotoxicity against human HeLa cells up to 100 uM after 48 hrs by MTT assay. Format: cell-based. In a few lines: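 HeLa cells grown in DMEM with 10% FBS, penicillin and streptomycin at 37° C, 5% CO2. About 3 × 10^3 cells per well were seeded for 24 h, washed with PBS, then exposed to peptides in DMEM/10% FBS for 48 h at 37° C. MTT was added for 2 h and formazan dissolved in DMSO. Absorbance read at 595 nm with 670 nm background subtracted.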

The target in series [4] is T2, Lethal factor.

Sequence of Disintegrin and metalloproteinase domain-containing protein 17 (Homo sapiens) (P78536 whole entry, the tested form may be a part): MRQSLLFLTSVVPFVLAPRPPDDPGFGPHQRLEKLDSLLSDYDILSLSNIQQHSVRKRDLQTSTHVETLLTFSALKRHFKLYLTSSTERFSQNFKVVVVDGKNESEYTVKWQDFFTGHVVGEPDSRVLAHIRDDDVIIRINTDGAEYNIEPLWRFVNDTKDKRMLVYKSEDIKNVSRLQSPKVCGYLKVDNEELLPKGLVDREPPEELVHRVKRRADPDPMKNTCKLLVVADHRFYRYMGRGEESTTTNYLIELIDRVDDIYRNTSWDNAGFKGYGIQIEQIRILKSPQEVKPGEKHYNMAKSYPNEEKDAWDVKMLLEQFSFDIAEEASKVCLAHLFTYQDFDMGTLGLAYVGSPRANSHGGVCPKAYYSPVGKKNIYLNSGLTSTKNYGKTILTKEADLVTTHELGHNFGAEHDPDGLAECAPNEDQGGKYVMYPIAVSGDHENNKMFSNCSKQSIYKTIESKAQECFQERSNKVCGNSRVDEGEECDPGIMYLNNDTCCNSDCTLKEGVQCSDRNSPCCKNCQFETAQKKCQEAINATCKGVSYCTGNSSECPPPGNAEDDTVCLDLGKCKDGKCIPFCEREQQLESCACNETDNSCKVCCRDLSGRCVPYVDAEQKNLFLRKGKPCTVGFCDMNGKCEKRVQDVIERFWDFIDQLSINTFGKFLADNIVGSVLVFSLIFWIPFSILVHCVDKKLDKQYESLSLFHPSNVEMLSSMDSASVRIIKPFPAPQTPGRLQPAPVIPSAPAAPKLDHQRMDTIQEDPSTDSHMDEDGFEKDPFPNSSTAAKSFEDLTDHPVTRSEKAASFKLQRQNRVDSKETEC

`CC[C@H](C)[C@@H]1NC(=O)[C@@H]2CSSC[C@H](NC(=O)[C@H](CCCNC(=N)N)NC(=O)[C@@H]3CSSC[C@H](NC1=O)C(=O)N[C@@H]([C@@H](C)O)C(=O)N[C@@H](CCCNC(=N)N)C(=O)NCC(=O)N[C@@H](Cc1ccccc1)C(=O)N3)C(=O)N[C@@H](CC(C)C)C(=O)N[C@H]1CSSC[C@H](NC(=O)[C@H](C(C)C)NC(=O)CNC(=O)[C@H](CCCNC(=N)N)NC(=O)[C@H](CCCNC(=N)N)NC1=O)C(=O)N[C@@H](CCCNC(=N)N)C(=O)N2` (cyclo(GFCRCLCRRGVCRCICTR); disulfide 3-16, 5-14, 7-12): the inhibition result in series [1] and in series [3] was “Dose-dependent effect” throughout. In addition, the IC50 (commonly the concentration that gives 50% inhibition) came to 390 nM at Lethal factor [2] and 1060 nM on Lethal factor [4]. Besides, the Activity result in the series on HeLa is “Non-Toxic”.
